These results are taken from ChEMBL document CHEMBL1150667, “New cytotoxic constituents from the Formosan soft corals Clavularia viridis and Clavularia violacea” (2002).

In brackets after ≈: the same amount, converted by molar mass.

Common to all, as to format: functional
Experiment [1] relates to A549. The experiment in a line: Cytotoxicity against human A549 cells. To be noted: for EC50: Homo sapiens, A549, read-out: ED50 (the source's name). The method in brief: (§1)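 Human lung adenocarcinoma (A549) and colon adenocarcinoma (HT-29) lines obtained from ATCC. Cytotoxicity assayed in cell culture following a previously published standard procedure.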
Experiment [2] has as its system HT-29. The experiment in a line: Cytotoxicity against human HT-29 cells. Conditions: read-out: ED50 (the source's name). The essentials: as §1
The test system of experiment [3] is P388. The experiment in a line: Cytotoxicity against mouse P388 cells. To be noted: for EC50: Mus musculus, P388, read-out: ED50 (the source's name). The essentials: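 Mouse lymphocytic leukemia P-388 cells obtained from an academic laboratory (University of Illinois at Chicago). Cytotoxicity assayed in cell culture following a previously published standard procedure.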

As to `C=C1C(=O)O[C@H]2/C=C(\C)C[C@H](OC(C)=O)/C=C(\C)C[C@H](OC(C)=O)/C=C(\C)CC[C@H]12` [CLAVIOLIDE], the values for the EC50 in experiment [1], in experiment [2] and in experiment [3] were 4.91 µg/mL (≈ 11.8 µM), 0.84 µg/mL (≈ 2.02 µM) and 0.38 µg/mL (≈ 0.912 µM), respectively.
On the same counts, the results for `CCCCC/C=C\C[C@]1(OC(C)=O)C=CC(=O)/C1=C/C=C/CCCC(=O)OC` [CLAVIRIDENONE E] are 0.41 µg/mL (≈ 1.06 µM), 1.02 µg/mL (≈ 2.63 µM) and 0.11 µg/mL (≈ 0.283 µM).
On to `CC(C)[C@@H](C)CC[C@@H](C)[C@H]1CC[C@H]2[C@@H]3C[C@@H](O)C4=CC=CC(=O)[C@]4(C)[C@H]3[C@H](O)C[C@]12C` [STOLONIFERONE E], for which the ED50 in experiment [1] amounted to 3.2 ×10⁻⁴ ug/ml; in experiment [3], 1.2 ×10⁻⁴ ug/ml. Also, the EC50 in experiment [2] stood at 0.0091 µg/mL (≈ 0.0212 µM).
Consider `CC(C)[C@@H](C)CC[C@@H](C)[C@H]1CC[C@H]2[C@@H]3C[C@@H](O)[C@@]4(O)C=C[C@@H](O)C(=O)[C@]4(C)[C@H]3[C@H](O)C[C@]12C` [STOLONIFERONE F], for which the EC50 in experiment [1] stood at 3.69 µg/mL (≈ 7.98 µM); in experiment [2], 6.46 µg/mL (≈ 14 µM); in experiment [3] it was 2.36 µg/mL (≈ 5.1 µM).
On the same counts, the results for `C=C(CC[C@@H](C)[C@H]1CC[C@H]2[C@@H]3C[C@@H](O)[C@@]4(O)C=C[C@@H](O)C(=O)[C@]4(C)[C@H]3[C@H](O)C[C@]12C)C(C)C` [STOLONIFERONE G] are 3.58 µg/mL (≈ 7.77 µM), 5.86 µg/mL (≈ 12.7 µM) and 2.12 µg/mL (≈ 4.6 µM).
